Reference: ChEMBL document CHEMBL1122501, “Potential antiatherosclerotic agents. 2. (Aralkylamino)- and (alkylamino) benzoic acid analogues of cetaben” (1983)
“And” between values parts separate entries of the source, which are not always exact repeats. Equal entries are not always repeated.

What was measured:
Rattus norvegicus [1] = assay: In vivo Sterol lowering activity at dose as 0.01 % of the diet.; assay type: functional
Procedure, shortened: (§1)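 Male CFE or CD-1 Sprague-Dawley rats, 140-150 g; 8 per control group, 4 per test group. Compound mixed into ground chow (w/w) via MeOH-CHCl3 (1:3) solution, solvent evaporated; controls got solvent-treated chow. Fed ad libitum 5 days, food intake monitored, killed fed and bled. Serum sterols and triglycerides by adapted autoanalyzer methods; mean percent of control, Student's t test.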

Rattus norvegicus [2] = assay: In vivo triglyceride lowering activity dosed at 0.10 % of the diet; assay type: functional; procedure, shortened: as §1
Rattus norvegicus [3] = assay: In vivo triglyceride lowering activity, dosed at 0.01 % of the diet.; assay type: functional; procedure, shortened: as §1
Rattus norvegicus [4] = assay: In vivo triglyceride lowering activity, dosed at 0.03 % of the diet; assay type: functional; procedure, shortened: as §1
Rattus norvegicus [5] = assay: In vivo sterol lowering activity dosed at 0.10 % of the diet; assay type: functional; procedure, shortened: as §1
Rattus norvegicus [6] = assay: In vivo Sterol lowering activity at dose as 0.03 % of the diet.; assay type: functional; procedure, shortened: as §1
[7] = target: T1, Sterol O-acyltransferase 1 (Rattus norvegicus) (UniProt O70536); assay: In vitro inhibitory activity against acyl coenzyme A:cholesterol acyltransferase (ACAT); design: concentration or dose not given beside the values; conditions: concentration not given here
T1 sequence (whole entry): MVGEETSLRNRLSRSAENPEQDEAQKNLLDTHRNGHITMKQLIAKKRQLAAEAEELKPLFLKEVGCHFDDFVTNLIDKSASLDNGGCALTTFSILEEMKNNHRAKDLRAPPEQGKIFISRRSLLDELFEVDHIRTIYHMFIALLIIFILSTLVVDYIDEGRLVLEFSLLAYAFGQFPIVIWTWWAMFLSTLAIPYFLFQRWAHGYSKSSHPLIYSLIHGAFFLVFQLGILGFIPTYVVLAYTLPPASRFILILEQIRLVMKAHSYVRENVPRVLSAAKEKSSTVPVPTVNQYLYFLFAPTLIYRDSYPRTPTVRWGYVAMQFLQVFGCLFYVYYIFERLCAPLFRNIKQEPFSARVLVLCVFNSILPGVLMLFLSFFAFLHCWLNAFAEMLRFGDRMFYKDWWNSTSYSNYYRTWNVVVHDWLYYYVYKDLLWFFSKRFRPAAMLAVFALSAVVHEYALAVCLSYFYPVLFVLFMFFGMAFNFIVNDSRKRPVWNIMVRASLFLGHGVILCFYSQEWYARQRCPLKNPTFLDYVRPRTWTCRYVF
Procedure, shortened: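 ACAT enzyme from rat adrenal homogenate in 0.2 M KH2PO4 buffer pH 7.4, 1000g 15 min 5 °C supernatant (microsomal fraction). Supernatant + BSA (50 mg/mL) + compound at final 5.2 μg/mL + buffer preincubated 10 min 37 °C; [14C]oleoyl-CoA (0.4 μCi) added, 30 min 37 °C. Lipids extracted, TLC; cholesteryl ester zone counted. Mean % inhibition vs no-compound control; Student's t test.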

Rattus norvegicus [8] = assay: In vivo Triglyceride lowering activity at dose as 0.01 % of the diet; assay type: functional; procedure, shortened: as §1
Rattus norvegicus [9] = assay: In vivo Sterol lowering activity at dose as 0.10 % of the diet.; assay type: functional; procedure, shortened: as §1
Rattus norvegicus [10] = assay: In vivo triglyceride lowering activity dosed at 0.05 % of the diet; assay type: functional; procedure, shortened: as §1
Rattus norvegicus [11] = assay: In vivo Sterol lowering activity at dose as 0.05 % of the diet; assay type: functional; procedure, shortened: as §1

Row | inhibition [7] | Structure (SMILES) | serum sterol, percent of control (Rattus norvegicus [1]) [%] | serum triglycerides, percent of control (Rattus norvegicus [2]) [%] | serum triglycerides, percent of control (Rattus norvegicus [4]) [%] | serum sterol, percent of control (Rattus norvegicus [5]) [%] | serum sterol level, percent of control (Rattus norvegicus [6]) [%] | other results
1 | 19% | O=C(O)c1ccc(NCCCc2ccc(Cl)c(Cl)c2)cc1 | 96 | 63 | 70 | 73 | 89 | Diet (Rattus norvegicus [3]): 79%
2 | < 36% | CCCCCCCCCCCCCCCCCCCNc1ccc(C(=O)O)cc1 |  |  |  |  |  | 
3 |  | O=C(O)c1ccc(NCCCc2ccc(Cl)cc2)cc1 [listing 1 of 2 here] | 94 | 50 | 54 | 72 | 94 | Diet (Rattus norvegicus [3]): 70%
4 | < 22% | CCCCCCCCCCCCCNc1ccc(C(=O)OCC)cc1 |  | <70 |  | 91 |  | 
5 | 0% | CCCCCCCCCCCCCCCCNc1ccc(C(=O)OC)cc1 |  | 85 |  | 97 |  | 
6 | 54% | CCOC(=O)c1ccc(NCCCc2ccc(OC)cc2)cc1 | 97 | 60 | 59 | 86 | 90 | Diet (Rattus norvegicus [3]): 82%
7 | 9% | C=C(CCCCCCCCCC)CCCCCNc1ccc(C(=O)OCC)cc1 |  | <56 |  | <88 |  | 
8 |  | O=C([O-])c1ccc(NCCCc2ccc(Cl)cc2)cc1.[Na+] | 94 | 52 | 60 | 84 | 92 | Diet (Rattus norvegicus [3]): 72%
9 | 50% | CCOC(=O)c1cccc(NCCCc2ccc(Cl)cc2)c1 | 96 | 59 | 62 |  | 93 | Diet (Rattus norvegicus [8]): 75%; serum sterol, percent of control (Rattus norvegicus [9]): 96%
10 | 53% | CCOC(=O)c1ccc(N(C)CCCc2ccc(Cl)cc2)cc1 |  | 49 |  |  |  | serum sterol, percent of control (Rattus norvegicus [9]): 99%
11 | 20% | COc1ccc(/C=C/C(=O)Nc2ccc(C(=O)O)cc2)cc1 |  |  |  |  |  | 
12 |  | CCCCCCCCCCCCCCCCCNc1ccc(C(=O)OCC)cc1 |  |  |  | 111 |  | 
13 | < 40% | CCOC(=O)c1ccc(NCCCCCCCCCCCCc2cccs2)cc1 |  | <46 |  | 103 |  | 
14 | < 44% | C=CCCCCCCCC/C=C/CCCNc1ccc(C(=O)O)cc1 |  |  |  |  |  | 
15 | 33% | CCOC(=O)c1ccc(NCc2ccc(Cl)cc2)cc1 | 94 | 50 | 53 | 84 | 86 | Diet (Rattus norvegicus [3]): 78%
16 | 37% | CCOC(=O)c1ccc(NCCCCCCc2ccco2)cc1 | 95 | 60 | 64 |  | 103 | Diet (Rattus norvegicus [8]): 68%; serum sterol, percent of control (Rattus norvegicus [9]): 90%
17 | 63% | CCOC(=O)c1ccc(NCCCCCCc2cccs2)cc1 |  |  |  |  |  | 
18 | 18% and 19% | O=C(O)c1ccc(NCCCc2ccc(Cl)cc2)cc1 [listing 2 of 2 here] |  |  |  |  |  | 
19 | 52% | CCOC(=O)c1ccc(NC(=O)/C=C/c2ccc(OC)cc2)cc1 |  |  |  |  |  | 
20 | < 59% | CCCCCCCCCCCc1nc(CNc2ccc(C(=O)OCC)cc2)c[nH]1 |  | 83 |  | 100 |  | 
21 | 50% | CCOC(=O)c1ccc(NCCCc2cccc(F)c2)cc1 | 91 | 37 | 55 | 77 | 88 | Diet (Rattus norvegicus [8]): 78%
22 | 48% | CCOC(=O)c1ccc(N(CC)CCCc2ccc(Cl)cc2)cc1 |  | 67 |  |  |  | serum sterol, percent of control (Rattus norvegicus [9]): 86%
23 | < 53% | CCCCCCCCCCCCCCCCNc1ccc(C(=O)O)cc1 |  |  |  |  |  | 

Row | inhibition [7] | Structure (SMILES) | serum sterol, percent of control (Rattus norvegicus [1]) [%] | serum triglycerides, percent of control (Rattus norvegicus [2]) [%] | serum triglycerides, percent of control (Rattus norvegicus [4]) [%] | serum sterol, percent of control (Rattus norvegicus [5]) [%] | serum sterol level, percent of control (Rattus norvegicus [6]) [%] | other results
24 | 14% | CC(C(=O)O)c1ccc(NCCCc2ccc(Cl)cc2)cc1 (stereo not given) | 94 | 33 | 63 | 62 | 96 | Diet (Rattus norvegicus [8]): 63%
25 | < 57% | CCCCCCCCc1ccc(CCCNc2ccc(C(=O)OCC)cc2)s1 |  | <46 |  | <83 |  | 
26 | 31% | CCOC(=O)c1ccc(NCCCc2ccc(C)cc2)cc1 | 127 | 68 | 54 | 122 | 103 | Diet (Rattus norvegicus [8]): 72%
27 | 42% | CCOC(=O)c1ccc(NCCCc2ccc(Cl)cc2)cc1 | 90 | 52 |  | 76 | 89 | 
28 | 52% | CCN(CCCc1ccc(Cl)cc1)c1ccc(C(=O)O)cc1 |  | 68 |  |  |  | serum sterol, percent of control (Rattus norvegicus [9]): 83%
29 | 26% | O=C(O)c1ccc(NC/C=C/c2ccc(Cl)cc2)cc1 | 83 | 54 | 48 |  | 92 | Diet (Rattus norvegicus [3]): 95%; serum sterol, percent of control (Rattus norvegicus [9]): 90%
30 | 62% | CCOC(=O)c1ccc(NCCCc2c(Cl)cccc2Cl)cc1 |  | 64 |  |  |  | serum sterol, percent of control (Rattus norvegicus [9]): 92%
31 | 46% | O=[N+]([O-])c1ccc(CCCNc2ccccc2)cc1 | 90 | 49 | 61 |  | 88 | Diet (Rattus norvegicus [3]): 90%; serum sterol, percent of control (Rattus norvegicus [9]): 87%
32 | 15% and 13% | O=C(O)c1ccc(NCc2ccc(Cl)cc2)cc1 |  |  |  |  |  | 
33 | < 21% and 17% | CCCCCCCCCCCCNc1ccc(C(=O)O)cc1 |  |  |  |  |  | 
34 | < 47% | CCOC(=O)c1ccc(NCCCCCCCCCC/C=C\c2cccs2)cc1 |  | 72 |  | <82 |  | 
35 | < 60% | CCCCCCCCCCCCCCCCCCNc1ccc(C(=O)O)cc1 |  |  |  |  |  | 
36 | 0% | COc1ccc(CCC(=O)Nc2ccc(C(=O)O)cc2)cc1 |  |  |  |  |  | 
37 | 18% | O=C(O)c1ccc(NCCCc2cccc(Br)c2)cc1 | 92 | 60 | 67 | 80 | 91 | Diet (Rattus norvegicus [8]): 63%
38 | < 46% | CCCCCCCCCC/C=C/CCCNc1ccc(C(=O)O)cc1 |  |  |  |  |  | 
39 | 79% | CCOC(=O)c1ccc(NCCCc2cccc(Cl)c2)cc1 | 93 | 56 | 65 | 80 | 88 | Diet (Rattus norvegicus [8]): 65%
40 | 24% | CN(CCCc1ccc(Cl)cc1)c1ccc(C(=O)O)cc1 |  | 74 |  |  |  | serum sterol, percent of control (Rattus norvegicus [9]): 107%
41 | 0% | O=C(O)c1ccc(C(=O)O)c(NCCCc2ccc(Cl)cc2)c1 | 102 | 51 | 57 |  | 100 | Diet (Rattus norvegicus [3]): 72%; serum sterol, percent of control (Rattus norvegicus [9]): 103%
42 |  | CCCCCCNc1ccc(C(=O)O)cc1 |  |  |  |  |  | serum sterol, percent of control (Rattus norvegicus [9]): 94%
43 | < 62% | CCOC(=O)c1ccc(NCCCCCCCCCC/C=C/c2cccs2)cc1 |  |  |  |  |  | 
44 | 14% | O=C(O)c1ccc(NCCCCCCCc2ccccc2)cc1 |  | <71 |  | 91 |  | Diet (Rattus norvegicus [10]): <61%; Diet (Rattus norvegicus [11]): 96%
45 | < 29% | CCCCCCCCCCCCCNc1ccc(C(=O)O)cc1 |  |  |  |  |  | 
